Laboratory results as given in ChEMBL document CHEMBL1123986, “Oral absorption of cephalosporin antibiotics. 2. Expanded structure-activity relationships of 7-(arylacetamido)-3-substituted cephalosporins” (1988).
Values after ≈ are worked out from the molar mass of the structure shown.

Assays:
Klebsiella aerogenes = test: Minimum inhibitory concentration against Enterobacter aerogenes; type: functional
Method in brief: (§1)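 Agar dilution MIC in μg/mL. […] Organisms not run are marked not tested.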

Escherichia coli = test: Minimum inhibitory concentration against Escherichia coli; type: functional; method in brief: as §1
Haemophilus influenzae [1] = test: (§2) Minimum inhibitory concentration against Haemophilus influenzae; type: functional; method in brief: as §1
Haemophilus influenzae [2] = test: as §2; type: functional; method in brief: as §1; remark: listed apart in the source
Klebsiella pneumoniae = test: Minimum inhibitory concentration against Klebsiella pneumoniae; type: functional; method in brief: as §1
Streptococcus pneumoniae [3] = test: Minimum inhibitory concentration against Streptococcus pneumoniae; type: functional; method in brief: as §1
Staphylococcus aureus [4] = test: Minimum inhibitory concentration against Staphylococcus aureus; type: functional; method in brief: as §1
Salmonella typhi = test: Minimum inhibitory concentration against Salmonella typhi; type: functional, Salmonella enterica subsp. enterica serovar Typhi; settings: Salmonella enterica
Streptococcus pyogenes [5] = test: Minimum inhibitory concentration against Streptococcus pyogenes; type: functional; method in brief: as §1
Mus musculus [6] = test: Effective dose administered orally (po) to 19-21-g random sex ICR mice at 1 hr and 5 hr intervals after intraperitoneal Staphylococcus aureus; type: functional
Method in brief: (§3)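 Mouse protection: random-sex ICR mice, 19–21 g, challenged intraperitoneally from a frozen organism pool giving 50–500 LD50 per challenge dose. Drug given sc or po at 1 and 5 h post-infection. Five 2-fold dilution levels per compound, eight mice per dilution.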

Mus musculus [7] = test: Effective dose administered subcutaneously (sc) to 19-21-g random sex ICR mice at 1 hr and 5 hr intervals after intraperitoneal administration of Streptococcus pneumoniae; type: functional; method in brief: as §3
Mus musculus [8] = test: Effective dose administered orally (po) to 19-21-g random sex ICR mice at 1 hr and 5 hr intervals after intraperitoneal administration of Streptococcus pneumoniae; type: functional; method in brief: as §3
Mus musculus [9] = test: Effective dose administered subcutaneously (sc) to 19-21-g random sex ICR mice at 1 hr and 5 hr intervals after intraperitoneal administration of Staphylococcus aureus; type: functional; method in brief: as §3
Mus musculus [10] = test: Effective dose administered orally (po) to 19-21-g random sex ICR mice at 1 hr and 5 hr intervals after intraperitoneal Streptococcus pyogenes; type: functional; method in brief: as §3
[11] = Ratio of ED50 value evaluated in Staphylococcus aureus by po to sc administration; type: functional
Method in brief: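 Oral/subcutaneous effective-dose ratio. Both routes were dosed in random-sex ICR mice of 19–21 g at 1 and 5 h after an intraperitoneal challenge of 50–500 LD50 from a frozen organism pool. Each route used five 2-fold dilution levels with eight mice per level, and the po value was divided by the sc value.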

Mus musculus [12] = test: Effective dose administered subcutaneously (sc) to 19-21-g random sex ICR mice at 1 hr and 5 hr intervals after intraperitoneal administration of Streptococcus pyogenes; type: functional; method in brief: as §3
Streptococcus pneumoniae [13] = test: Efficacy against mouse infections caused by S. Pneumoniae measured as Minimum inhibitory concentration
Staphylococcus aureus [14] = test: Efficacy against mouse infections caused by Staphylococcus aureus measured as Minimum inhibitory concentration
Streptococcus pyogenes [15] = test: Efficacy against mouse infections caused by Streptococcus pyogenes measured as Minimum inhibitory concentration

SMILES | MIC (Klebsiella aerogenes) | MIC (Escherichia coli) | MIC (Haemophilus influenzae [1]) | MIC (Haemophilus influenzae [2]) | MIC (Klebsiella pneumoniae) | MIC (Streptococcus pneumoniae [3]) | MIC (Staphylococcus aureus [4]) | MIC (Salmonella typhi) | MIC (Streptococcus pyogenes [5]) | ED50 (Mus musculus [6]) | ED50 (Mus musculus [7]) | ED50 (Mus musculus [8]) | ED50 (Mus musculus [9]) | ED50 (Mus musculus [10]) | Ratio [11] | ED50 (Mus musculus [12]) | MIC (Streptococcus pneumoniae [13]) | MIC (Staphylococcus aureus [14]) | MIC (Streptococcus pyogenes [15])
COc1ccc(CC(=O)N[C@@H]2C(=O)N3C(C(=O)O)=C(Cl)CS[C@H]23)cc1OC | > 128 µg/mL | 128 µg/mL (≈ 310 µM) | 1 µg/mL (≈ 2.42 µM) | 0.5 µg/mL (≈ 1.21 µM) | 128 µg/mL (≈ 310 µM) | 0.06 µg/mL (≈ 0.145 µM) | 0.25 µg/mL (≈ 0.606 µM) | 128 µg/mL (≈ 310 µM) | 0.3 µg/mL (≈ 0.727 µM) | – | – | – | – | – | – | – | – | – | –
COc1ccc(OCC(=O)N[C@@H]2C(=O)N3C(C(=O)O)=C(Cl)CS[C@H]23)cc1 | > 128 µg/mL | > 128 µg/mL | 2 µg/mL (≈ 5.01 µM) | 2 µg/mL (≈ 5.01 µM) | > 128 µg/mL | 0.125 µg/mL (≈ 0.313 µM) | 0.25 µg/mL (≈ 0.627 µM) | > 128 µg/mL | 0.06 µg/mL (≈ 0.15 µM) | – | – | – | – | – | – | – | – | – | –
O=C(Cc1csc2ccccc12)N[C@@H]1C(=O)N2C(C(=O)O)=CCS[C@H]12 | > 128 µg/mL | 64 µg/mL (≈ 171 µM) | 4 µg/mL (≈ 10.7 µM) | 0.5 µg/mL (≈ 1.34 µM) | > 128 µg/mL | 0.25 µg/mL (≈ 0.668 µM) | 0.25 µg/mL (≈ 0.668 µM) | > 128 µg/mL | 0.06 µg/mL (≈ 0.16 µM) | 2.9 2mg kg-1 | >10 2mg kg-1 | >10 2mg kg-1 | 0.8 2mg kg-1 | >10 2mg kg-1 | 3.6 | 8.2 2mg kg-1 | 0.25 µg/mL (≈ 0.668 µM) | 0.25 µg/mL (≈ 0.668 µM) | 0.06 µg/mL (≈ 0.16 µM)
O=C(Cc1csc2ccc(Cl)cc12)N[C@@H]1C(=O)N2C(C(=O)O)=C(Cl)CS[C@H]12 | – | 128 µg/mL (≈ 289 µM) | 2 µg/mL (≈ 4.51 µM) | – | 64 µg/mL (≈ 144 µM) | 0.015 µg/mL (≈ 0.0338 µM) | – | 128 µg/mL (≈ 289 µM) | – | – | – | – | – | – | – | – | – | – | –
O=C(Cc1noc(C(Cl)(Cl)Cl)n1)N[C@@H]1C(=O)N2C(C(=O)O)=C(Cl)CS[C@H]12 | > 128 µg/mL | 64 µg/mL (≈ 138 µM) | 4 µg/mL (≈ 8.66 µM) | 4 µg/mL (≈ 8.66 µM) | 16 µg/mL (≈ 34.6 µM) | 0.5 µg/mL (≈ 1.08 µM) | 2 µg/mL (≈ 4.33 µM) | 16 µg/mL (≈ 34.6 µM) | 0.25 µg/mL (≈ 0.541 µM) | – | – | – | – | – | – | – | – | – | –
O=Cc1ccc(OCC(=O)N[C@@H]2C(=O)N3C(C(=O)O)=C(Cl)CS[C@H]23)cc1 | > 128 µg/mL | > 128 µg/mL | 2 µg/mL (≈ 5.04 µM) | 1 µg/mL (≈ 2.52 µM) | > 128 µg/mL | 0.03 µg/mL (≈ 0.0756 µM) | 0.25 µg/mL (≈ 0.63 µM) | > 128 µg/mL | 0.015 µg/mL (≈ 0.0378 µM) | – | – | – | – | – | – | – | – | – | –
CC1=C(C(=O)O)N2C(=O)[C@@H](NC(=O)Cc3csc4ccccc34)[C@H]2SC1 | > 128 µg/mL | > 128 µg/mL | 32 µg/mL (≈ 82.4 µM) | 1 µg/mL (≈ 2.57 µM) | > 128 µg/mL | 1 µg/mL (≈ 2.57 µM) | 1 µg/mL (≈ 2.57 µM) | > 128 µg/mL | 0.5 µg/mL (≈ 1.29 µM) | – | – | – | – | – | – | – | – | – | –
O=C(Cc1ccc(Cl)cc1)N[C@@H]1C(=O)N2C(C(=O)O)=C(Cl)CS[C@H]12 | > 128 µg/mL | 64 µg/mL (≈ 165 µM) | 1 µg/mL (≈ 2.58 µM) | 0.5 µg/mL (≈ 1.29 µM) | 128 µg/mL (≈ 331 µM) | 0.125 µg/mL (≈ 0.323 µM) | 0.25 µg/mL (≈ 0.646 µM) | 64 µg/mL (≈ 165 µM) | 0.06 µg/mL (≈ 0.155 µM) | – | – | – | – | – | – | – | – | – | –
O=C(CSc1nccs1)N[C@@H]1C(=O)N2C(C(=O)O)=C(Cl)CS[C@H]12 | > 128 µg/mL | 32 µg/mL (≈ 81.7 µM) | – | – | 16 µg/mL (≈ 40.8 µM) | 0.5 µg/mL (≈ 1.28 µM) | 1 µg/mL (≈ 2.55 µM) | 16 µg/mL (≈ 40.8 µM) | 0.25 µg/mL (≈ 0.638 µM) | – | – | – | – | – | – | – | – | – | –
Cc1nc(CC(=O)N[C@@H]2C(=O)N3C(C(=O)O)=C(Cl)CS[C@H]23)c(-c2ccccc2)s1 | > 128 µg/mL | > 128 µg/mL | 32 µg/mL (≈ 71.1 µM) | 32 µg/mL (≈ 71.1 µM) | > 128 µg/mL | 0.06 µg/mL (≈ 0.133 µM) | 0.125 µg/mL (≈ 0.278 µM) | > 128 µg/mL | 0.015 µg/mL (≈ 0.0333 µM) | – | – | – | – | – | – | – | – | – | –
O=C(COc1ccc([N+](=O)[O-])cc1)N[C@@H]1C(=O)N2C(C(=O)O)=C(Cl)CS[C@H]12 | > 128 µg/mL | > 128 µg/mL | 2 µg/mL (≈ 4.83 µM) | 1 µg/mL (≈ 2.42 µM) | > 128 µg/mL | 0.03 µg/mL (≈ 0.0725 µM) | 0.25 µg/mL (≈ 0.604 µM) | > 128 µg/mL | 0.015 µg/mL (≈ 0.0362 µM) | – | – | – | – | – | – | – | – | – | –
O=C(Cc1ccccc1)N[C@@H]1C(=O)N2C(C(=O)O)=C(Cl)CS[C@H]12 | 128 µg/mL (≈ 363 µM) | – | – | – | – | 0.125 µg/mL (≈ 0.354 µM) | – | 4 µg/mL (≈ 11.3 µM) | – | – | – | – | – | – | – | – | – | – | –
O=C(Cc1noc(C(Cl)(Cl)Cl)n1)N[C@@H]1C(=O)N2C(C(=O)O)=CCS[C@H]12 | 128 µg/mL (≈ 299 µM) | 32 µg/mL (≈ 74.8 µM) | 32 µg/mL (≈ 74.8 µM) | 16 µg/mL (≈ 37.4 µM) | 32 µg/mL (≈ 74.8 µM) | 2 µg/mL (≈ 4.68 µM) | 2 µg/mL (≈ 4.68 µM) | 16 µg/mL (≈ 37.4 µM) | 2 µg/mL (≈ 4.68 µM) | – | – | – | – | – | – | – | – | – | –
O=C(Cc1csc2ccc(Cl)cc12)N[C@@H]1C(=O)N2C(C(=O)O)=CCS[C@H]12 | – | 128 µg/mL (≈ 313 µM) | – | – | 128 µg/mL (≈ 313 µM) | – | 0.125 µg/mL (≈ 0.306 µM) | > 128 µg/mL | 0.03 µg/mL (≈ 0.0734 µM) | – | – | – | – | – | – | – | – | – | –
